# Test results: ChEMBL document CHEMBL2331520, “Synthesis, surface tension properties and antibacterial activities of amphiphilic D-galactopyranose derivatives” (Eur J Med Chem, 2013)
# Test system: Enterobacter cloacae
# Test: Antibacterial activity against Enterobacter cloacae ATCC 13047 assessed as growth inhibition at 30 degC after 24 hrs by liquid broth dilution method
# Type: functional
# Settings: ATCC 13047, 24 h; call rule not given here
# In short: (§1)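 Strains kept at -80 °C in LB broth with 20% glycerol and grown from 1% (v/v) stock in nutritive broth (yeast extract 1 g/L, meat extract 2 g/L, peptone 5 g/L, NaCl 5 g/L) at 30 °C. Overnight culture adjusted to 0.5 McFarland (~1.5 × 10⁸ cfu/mL). Compound stock 1 g/L in DMSO, serially diluted in broth 1:2 to 1:512, mixed 1:1 with inoculum. Incubation 24 h, 150 rpm, 30 °C. OD600 read; MIC = lowest concentration with no OD increase in all replicates versus negative control.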
row,MIC [µg/mL],Compound
1,≥ 250,CCCCCCCCOC[C@H]1O[C@@H]2OC(C)(C)O[C@@H]2[C@H]2OC(C)(C)O[C@H]21
2,≥ 250,CCCCCCCCCCCCOC[C@H]1O[C@@H]2OC(C)(C)O[C@@H]2[C@H]2OC(C)(C)O[C@H]21
3,≥ 250,CCCCCCCCOC[C@H]1O[C@H](O)[C@H](O)[C@@H](O)[C@H]1O
4,≥ 250,CCCCCCCCCCCCOC[C@H]1O[C@H](O)[C@H](O)[C@@H](O)[C@H]1O

# Test system: Escherichia coli
# Test: Antibacterial activity against Escherichia coli ATCC 10536 assessed as growth inhibition at 30 degC after 24 hrs by liquid broth dilution method
# Type: functional
# Settings: ATCC 10536, 24 h
# In short: as §1
row,MIC [µg/mL],Compound
1,≥ 250,CCCCCCCCOC[C@H]1O[C@@H]2OC(C)(C)O[C@@H]2[C@H]2OC(C)(C)O[C@H]21
2,≥ 250,CCCCCCCCCCCCOC[C@H]1O[C@@H]2OC(C)(C)O[C@@H]2[C@H]2OC(C)(C)O[C@H]21
3,≥ 250,CCCCCCCCOC[C@H]1O[C@H](O)[C@H](O)[C@@H](O)[C@H]1O
4,≥ 250,CCCCCCCCCCCCOC[C@H]1O[C@H](O)[C@H](O)[C@@H](O)[C@H]1O

# Test system: Micrococcus luteus
# Test: Antibacterial activity against Micrococcus luteus CIP 53.45 assessed as growth inhibition at 30 degC after 24 hrs by liquid broth dilution method
# Type: functional
# Settings: CIP 53.45, 24 h
# In short: as §1
row,MIC [µg/mL],Compound
1,≥ 250,CCCCCCCCOC[C@H]1O[C@@H]2OC(C)(C)O[C@@H]2[C@H]2OC(C)(C)O[C@H]21
2,≥ 250,CCCCCCCCCCCCOC[C@H]1O[C@@H]2OC(C)(C)O[C@@H]2[C@H]2OC(C)(C)O[C@H]21
3,≥ 250,CCCCCCCCOC[C@H]1O[C@H](O)[C@H](O)[C@@H](O)[C@H]1O
4,≥ 250,CCCCCCCCCCCCOC[C@H]1O[C@H](O)[C@H](O)[C@@H](O)[C@H]1O

# Test system: Geobacillus stearothermophilus
# Test: Antibacterial activity against Bacillus stearothermophilus ATTC 12980 assessed as growth inhibition at 30 degC after 24 hrs by liquid broth dilution method
# Type: functional
# Settings: ATTC 12980, 24 h
# In short: as §1
row,MIC [µg/mL],Compound
1,≥ 250,CCCCCCCCOC[C@H]1O[C@@H]2OC(C)(C)O[C@@H]2[C@H]2OC(C)(C)O[C@H]21
2,≥ 250,CCCCCCCCCCCCOC[C@H]1O[C@@H]2OC(C)(C)O[C@@H]2[C@H]2OC(C)(C)O[C@H]21
3,≥ 250,CCCCCCCCOC[C@H]1O[C@H](O)[C@H](O)[C@@H](O)[C@H]1O
4,≥ 250,CCCCCCCCCCCCOC[C@H]1O[C@H](O)[C@H](O)[C@@H](O)[C@H]1O

# Test system: Pseudomonas aeruginosa
# Test: Antibacterial activity against Pseudomonas aeruginosa CIP A22 assessed as growth inhibition at 30 degC after 24 hrs by liquid broth dilution method
# Type: functional
# Settings: CIP A22, 24 h
# In short: as §1
row,MIC [µg/mL],Compound
1,≥ 250,CCCCCCCCOC[C@H]1O[C@@H]2OC(C)(C)O[C@@H]2[C@H]2OC(C)(C)O[C@H]21
2,≥ 250,CCCCCCCCCCCCOC[C@H]1O[C@@H]2OC(C)(C)O[C@@H]2[C@H]2OC(C)(C)O[C@H]21
3,≥ 250,CCCCCCCCOC[C@H]1O[C@H](O)[C@H](O)[C@@H](O)[C@H]1O
4,≥ 250,CCCCCCCCCCCCOC[C@H]1O[C@H](O)[C@H](O)[C@@H](O)[C@H]1O

# Test system: Citrobacter freundii
# Test: Antibacterial activity against Citrobacter freundii ATCC 6750 assessed as growth inhibition at 30 degC after 24 hrs by liquid broth dilution method
# Type: functional
# Settings: ATCC 6750, 24 h
# In short: as §1
row,MIC [µg/mL],Compound
1,≥ 250,CCCCCCCCOC[C@H]1O[C@@H]2OC(C)(C)O[C@@H]2[C@H]2OC(C)(C)O[C@H]21
2,≥ 250,CCCCCCCCCCCCOC[C@H]1O[C@@H]2OC(C)(C)O[C@@H]2[C@H]2OC(C)(C)O[C@H]21
3,≥ 250,CCCCCCCCOC[C@H]1O[C@H](O)[C@H](O)[C@@H](O)[C@H]1O
4,≥ 250,CCCCCCCCCCCCOC[C@H]1O[C@H](O)[C@H](O)[C@@H](O)[C@H]1O

# Test system: Mycolicibacterium smegmatis
# Test: Antibacterial activity against Mycobacterium smegmatis CIP 73.26 assessed as growth inhibition at 37 degC after 24 hrs by liquid broth dilution method
# Type: functional
# Settings: CIP 73.26, 24 h
# In short: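 Inoculum at 0.5 McFarland (~1.5 × 10⁸ cfu/mL). DMSO stock (1 g/L) serially diluted in the same medium 1:2 to 1:512. Shaken 24 h at 150 rpm, 37 °C. MIC = lowest concentration with no OD600 rise in any replicate versus negative control.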
row,MIC [µg/mL],Compound
1,≥ 250,CCCCCCCCOC[C@H]1O[C@@H]2OC(C)(C)O[C@@H]2[C@H]2OC(C)(C)O[C@H]21
2,≥ 250,CCCCCCCCCCCCOC[C@H]1O[C@@H]2OC(C)(C)O[C@@H]2[C@H]2OC(C)(C)O[C@H]21
3,≥ 250,CCCCCCCCOC[C@H]1O[C@H](O)[C@H](O)[C@@H](O)[C@H]1O
4,≥ 250,CCCCCCCCCCCCOC[C@H]1O[C@H](O)[C@H](O)[C@@H](O)[C@H]1O

# Test system: not listed separately
# Test: Gamma critical micelle concentration of the compound by wilhelmy method
# Type: physicochemical
# Settings: not given
# In short: (§2)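 Wilhelmy plate method at 293 K. Concentrated solution added stepwise from a syringe into ultrapure water, stirred gently 30 s after each addition, then equilibrium surface tension read. Each value is the mean of at least three measurements (SD within ±1.5% of mean). Transducer precision 0.1 mN/m; platinum plate flame-cleaned. Surface tension plotted against molar concentration to give CMC and γCMC.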
row,gammaCMC,Compound
1,28 mN/meter,CCCCCCCCOC[C@H]1O[C@H](O)[C@H](O)[C@@H](O)[C@H]1O
2,Not Active,CCCCCCCCCCCCOC[C@H]1O[C@H](O)[C@H](O)[C@@H](O)[C@H]1O

# Test system: Dickeya chrysanthemi
# Test: Antibacterial activity against Erwinia chrysanthemi EC3937 assessed as growth inhibition at 30 degC after 24 hrs by liquid broth dilution method
# Type: functional
# Settings: EC3937, 24 h
# In short: as §1
row,MIC [µg/mL],Compound
1,≥ 250,CCCCCCCCOC[C@H]1O[C@@H]2OC(C)(C)O[C@@H]2[C@H]2OC(C)(C)O[C@H]21
2,≥ 250,CCCCCCCCCCCCOC[C@H]1O[C@@H]2OC(C)(C)O[C@@H]2[C@H]2OC(C)(C)O[C@H]21
3,≥ 250,CCCCCCCCOC[C@H]1O[C@H](O)[C@H](O)[C@@H](O)[C@H]1O
4,≥ 250,CCCCCCCCCCCCOC[C@H]1O[C@H](O)[C@H](O)[C@@H](O)[C@H]1O

# Test system: Sinorhizobium meliloti
# Test: Antibacterial activity against Sinorhizobium meliloti Rm1021 assessed as growth inhibition at 30 degC after 24 hrs by liquid broth dilution method
# Type: functional
# Settings: Rm1021, 24 h
# In short: as §1
row,MIC [µg/mL],Compound
1,≥ 250,CCCCCCCCOC[C@H]1O[C@@H]2OC(C)(C)O[C@@H]2[C@H]2OC(C)(C)O[C@H]21
2,≥ 250,CCCCCCCCCCCCOC[C@H]1O[C@@H]2OC(C)(C)O[C@@H]2[C@H]2OC(C)(C)O[C@H]21
3,≥ 250,CCCCCCCCOC[C@H]1O[C@H](O)[C@H](O)[C@@H](O)[C@H]1O
4,≥ 250,CCCCCCCCCCCCOC[C@H]1O[C@H](O)[C@H](O)[C@@H](O)[C@H]1O

# Test system: Staphylococcus aureus
# Test: Antibacterial activity against Staphylococcus aureus subsp aureus CIP 53.154 assessed as growth inhibition at 30 degC after 24 hrs by liquid broth dilution method
# Type: functional
# Settings: CIP 53.154, 24 h
# In short: as §1
row,MIC [µg/mL],Compound
1,≥ 250,CCCCCCCCOC[C@H]1O[C@@H]2OC(C)(C)O[C@@H]2[C@H]2OC(C)(C)O[C@H]21
2,≥ 250,CCCCCCCCCCCCOC[C@H]1O[C@@H]2OC(C)(C)O[C@@H]2[C@H]2OC(C)(C)O[C@H]21
3,≥ 250,CCCCCCCCOC[C@H]1O[C@H](O)[C@H](O)[C@@H](O)[C@H]1O
4,≥ 250,CCCCCCCCCCCCOC[C@H]1O[C@H](O)[C@H](O)[C@@H](O)[C@H]1O

# Test system: not listed separately
# Test: Critical micelle concentration of the compound by wilhelmy method
# Type: physicochemical
# Settings: not given
# In short: as §2
row,CMC,Compound
1,12 mmol/L,CCCCCCCCOC[C@H]1O[C@H](O)[C@H](O)[C@@H](O)[C@H]1O
2,Not Active,CCCCCCCCCCCCOC[C@H]1O[C@H](O)[C@H](O)[C@@H](O)[C@H]1O
